Measured values from ChEMBL document CHEMBL3596101, “The Mechanism of Ca(2+) Movement in the Involvement of Baicalein-Induced Cytotoxicity in ZR-75-1 Human Breast Cancer Cells” (J Nat Prod, 2015).
The source made the active and inactive calls. The rule behind the calls is not given here.

Key:
ZR-75-1 [1] = experiment: Increase in intracellular Ca2+ level in human ZR-75-1 cells at 50 uM treated for 25 secs by fura-2-AM dye-based spectrofluorophotometric analysis in presence of Ca2+ containing medium (reference value: 50 +/- 3 nM); type: functional; details: in the assay text read “40 uM treated” for “50 uM treated”
In short: (§1)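 Fura-2-loaded ZR-75-1 cells (0.5 million per 1 mL, stirred, 25 °C) in Ca2+-containing or Ca2+-free medium. Compound added at 25 s. 340/380 nm excitation, 510 nm emission at 1 s intervals, calibrated to nM. Concentration-response from baseline-subtracted area under curve (25–250 s) as % of 50 μM response in Ca2+ medium. EC50 from Hill fit. Three experiments.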

ZR-75-1 [2] = experiment: Induction of apoptosis in human ZR-75-1 cells assessed as increase in cleaved caspase-9 level at 20 to 40 uM after 24 hrs by Western immunoblot analysis; type: functional, cell-based
In short: (§2)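 Confluent ZR-75-1 cells (3 × 10^6/dish) treated with 20, 30 or 40 μM compound for 24 h. Where used, 5 μM BAPTA-AM or 5 μM NAC was added before the compound. About 50 μg lysate protein run on 10% SDS-PAGE, transferred to PVDF, probed for cleaved caspase-9/-3 and β-actin, chemiluminescence. Densitometry normalized to β-actin. Three experiments.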

ZR-75-1 [3] = experiment: Increase in intracellular Ca2+ level in human ZR-75-1 cells at 40 uM treated for 25 secs by fura-2-AM dye-based spectrofluorophotometric analysis in presence of Ca2+-free medium (reference value: 50 +/- 2 nM); type: functional; in short: as §1
ZR-75-1 [4] = experiment: Induction of apoptosis in human ZR-75-1 cells assessed as activation of caspase-9 at 20 to 40 uM preincubated for 24 hrs followed by antioxidant N-Acetylcysteine addition by Western immunoblot analysis; type: functional, cell-based; in short: as §2
ZR-75-1 [5] = experiment: Induction of reactive oxygen species production in human ZR-75-1 cells at 30 uM after 24 hrs by DCFH-DA probe-based flow cytometric analysis (reference value: 3.623%); type: functional
In short: (§3)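 ZR-75-1 cells treated with 20–40 μM compound for 24 h, with 5 μM BAPTA-AM added first where indicated. Cells suspended at 1 × 10^6/mL, loaded with 10 μM DCFH-DA for 30 min at 37 °C. DCF read by flow cytometry (488 nm excitation, 530/30 nm filter, 10000 cells). % H2O2-positive (M1) after subtracting the baseline without probe. Three experiments.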

ZR-75-1 [6] = experiment: Induction of apoptosis in human ZR-75-1 cells at 20 to 50 uM preincubated for 24 hrs followed by antioxidant N-Acetylcysteine and Ca2+ chelator BAPTA-AM addition by annexin V-FITC/propidium iodide staining-based flow cytometric analysis; type: functional, cell-based
ZR-75-1 [7] = experiment: Cytotoxicity against human ZR-75-1 cells assessed as decrease in cell viability after 24 hrs by WST-1 assay; type: functional, cell-based
In short: (§4)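 WST-1 assay on ZR-75-1 cells seeded at 10000 cells/well, exposed to 0–50 μM compound for 24 h. Where used, 5 μM BAPTA-AM was given for 1 h beforehand, then cells were washed with Ca2+-containing medium. WST-1 incubation 30 min, A450 read. Viability expressed as % of compound-free control. Six wells per treatment, three separate experiments.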

ZR-75-1 [8] = experiment: Increase in intracellular Ca2+ level in human ZR-75-1 cells at 40 uM measured every 150 secs by fura-2-AM dye-based spectrofluorophotometric analysis in presence of Ca2+ containing medium with PKC inhibitor GF109203X; type: functional, cell-based
In short: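 In Ca2+-containing medium (2 mM CaCl2), 2-APB (30 μM) or GF109203X (2 μM) was added 1 min before 40 μM compound to fura-2-loaded ZR-75-1 cells at 25 °C. Response = net area under curve over a 150 s interval, as % of compound alone. Mean ± SEM, n=3.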

ZR-75-1 [9] = experiment: Increase in intracellular Ca2+ level in human ZR-75-1 cells at 40 uM treated for 60 secs post PLC inhibitor U73122 addition by fura-2-AM dye-based spectrofluorophotometric analysis in presence of Ca2+ free medium; type: functional, cell-based
In short: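 Performed in Ca2+-free medium with fura-2-loaded ZR-75-1 cells. Response expressed relative to 40 μM compound alone (100%). Three experiments.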

[10] = Cytotoxicity against human ZR-75-1 cells assessed as cell viability at 50 uM measured 20 mins post intracellular Ca2+ level detection by trypan blue exclusion assay relative to control; type: cell-based; details: read-out: Activity
In short: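 Fura-2-loaded ZR-75-1 cells were held in the fluorescence cuvette with 50 μM compound. Viability was scored by trypan blue exclusion after 20 min of fluorescence recording.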

ZR-75-1 [11] = experiment: Cytotoxicity against human ZR-75-1 cells assessed as induction cell death at 20 to 50 uM after 24 hrs by WST-1 assay in presence of Ca2+ containing medium with Ca2+ chelator BAPTA-AM; type: functional, cell-based; in short: as §4
ZR-75-1 [12] = experiment: Increase in intracellular Ca2+ level in human ZR-75-1 cells at 40 uM treated for 25 secs by fura-2-AM dye-based spectrofluorophotometric analysis in presence of Ca2+ containing medium (reference value: 50 +/- 3 nM); type: functional; in short: as §1
ZR-75-1 [13] = experiment: Inhibition of endoplasmic reticulum Ca2+ pump inhibitor thapsigargin-induced intracellular Ca2+ increase in human ZR-75-1 cells at 40 uM pretreated with compound followed by thapsigargin induction in presence of Ca2+ free medium; type: functional, cell-based
In short: (§5)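 ZR-75-1 cells loaded with 2 μM fura-2-AM for 30 min at 25 °C, then suspended in Ca2+-free medium (pH 7.4; 0.3 mM EGTA, 3 mM MgCl2). Stirred cuvette at 25 °C. Thapsigargin (1 μM) or BHQ (50 μM) given before or after 40 μM compound. Excitation 340/380 nm, emission 510 nm, read at 1 s intervals. [Ca2+]i calibrated with Triton X-100/CaCl2 then EGTA.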

ZR-75-1 [14] = experiment: Induction of apoptosis in human ZR-75-1 cells assessed as early apoptotic cells at 20 uM after 24 hrs by annexin V-FITC/propidium iodide staining-based flow cytometric analysis (reference value: 6.84%); type: functional
In short: (§6)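 ZR-75-1 cells exposed to 20–40 μM compound for 24 h, with 5 μM BAPTA-AM or NAC added first where indicated. Cells stained with Alexa Fluor 488 annexin V/PI for 15 min, at least 20000 cells analysed by flow cytometry (488 nm excitation, 530/575 nm filters). Early = annexin V+/PI−, late = annexin V+/PI+. Three independent biological replicates.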

ZR-75-1 [15] = experiment: Induction of apoptosis in human ZR-75-1 cells assessed as late apoptotic cells at 20 uM after 24 hrs by annexin V-FITC/propidium iodide staining-based flow cytometric analysis (reference value: 2.53%); type: functional; in short: as §6
ZR-75-1 [16] = experiment: Induction of apoptosis in human ZR-75-1 cells assessed as increase in cleaved caspase-3 level at 20 to 40 uM after 24 hrs by Western immunoblot analysis; type: functional, cell-based; in short: as §2
ZR-75-1 [17] = experiment: Induction of Ca2+ influx in human ZR-75-1 cells at 40 uM by measuring Mn2+ quenching of fura-2-AM for 200 secs by spectrofluorophotometric analysis in presence of Ca2+ containing medium; type: functional, cell-based
In short: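 Mn2+ quench assay: 50 μM MnCl2 added to fura-2-loaded ZR-75-1 cells in Ca2+-containing medium 1 min before recording. Excitation 360 nm (Ca2+-insensitive), emission 510 nm, 1 s intervals, 25 °C. Compound (40 μM) added during the trace, recorded up to 200 s. Arbitrary units, three experiments.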

ZR-75-1 [18] = experiment: Effect on endoplasmic reticulum Ca2+ pump inhibitor BHQ-induced intracellular Ca2+ increase in human ZR-75-1 cells at 40 uM pretreated with BHQ followed by compound addition in presence of Ca2+ free medium; type: functional, cell-based; in short: as §5
ZR-75-1 [19] = experiment: Inhibition of endoplasmic reticulum Ca2+ pump inhibitor BHQ-induced intracellular Ca2+ increase in human ZR-75-1 cells at 40 uM pretreated with compound followed by BHQ induction in presence of Ca2+ free medium; type: functional, cell-based; in short: as §5
ZR-75-1 [20] = experiment: Induction of reactive oxygen species production in human ZR-75-1 cells at 20 to 40 uM after 24 hrs by DCFH-DA probe-based flow cytometric analysis in presence of Ca2+ containing medium with Ca2+ chelator BAPTA-AM; type: functional, cell-based; in short: as §3
ZR-75-1 [21] = experiment: Induction of cell death in human ZR-75-1 cells at 20 to 50 uM after 24 hrs by WST-1 assay in presence of antioxidant N-Acetylcysteine; type: functional, cell-based
In short: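 WST-1 viability assay in ZR-75-1 cells: 5 μM NAC added, then 20–50 μM compound in NAC-containing medium for 24 h. A450 read after 30 min WST-1 incubation and expressed as % of control. Mean ± SEM of three experiments.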

With `O=c1cc(-c2ccccc2)oc2cc(O)c(O)c(O)c12` [BAICALEIN] the Activity (ZR-75-1 [1]) was 220 nM, the Activity (ZR-75-1 [2]) was “Active” and the Activity (ZR-75-1 [3]) was 103 nM. For the same molecule, the Activity (ZR-75-1 [4]) was “inactive”, the Activity (ZR-75-1 [5]) was 32.663% and the Activity (ZR-75-1 [6]) was “inactive”. For the same molecule, the Activity (ZR-75-1 [7]) was “Dose-dependent effect”, the Activity (ZR-75-1 [8]) was “inactive” and the Activity (ZR-75-1 [9]) was “inactive”. For the same molecule, the viability at 20 min, 50 µM [10] was 95%, the Activity (ZR-75-1 [11]) was “inactive” and the Activity (ZR-75-1 [12]) was 220 nM. For the same molecule, the inhibition (ZR-75-1 [13]) was “Active”, the Activity (ZR-75-1 [14]) was 22.71% and the Activity (ZR-75-1 [15]) was 2.36%. The Activity (ZR-75-1 [16]) was “Active”, the Activity (ZR-75-1 [17]) was “Active” and the Activity (ZR-75-1 [18]) was “inactive”. The inhibition (ZR-75-1 [19]) was “Active”, the Activity (ZR-75-1 [20]) was “inactive” and the Activity (ZR-75-1 [21]) was “inactive”.
